Tests used:
[1] = test system: TT; assay: Antiproliferative activity against human TT cells after 72 hrs by cell counter
[2] = test system: HUVEC; assay: Antiproliferative activity against HUVEC after 72 hrs by cell counter; settings: Homo sapiens
[3] = biological target: Proto-oncogene tyrosine-protein kinase receptor Ret (Homo sapiens) (UniProt P07949); assay: Inhibition of recombinant human RET at 100 uM incubated for 5 mins with substrate prior to protein addition by fluorescence assay relative to control
Chain of Proto-oncogene tyrosine-protein kinase receptor Ret (Homo sapiens) (P07949 whole entry): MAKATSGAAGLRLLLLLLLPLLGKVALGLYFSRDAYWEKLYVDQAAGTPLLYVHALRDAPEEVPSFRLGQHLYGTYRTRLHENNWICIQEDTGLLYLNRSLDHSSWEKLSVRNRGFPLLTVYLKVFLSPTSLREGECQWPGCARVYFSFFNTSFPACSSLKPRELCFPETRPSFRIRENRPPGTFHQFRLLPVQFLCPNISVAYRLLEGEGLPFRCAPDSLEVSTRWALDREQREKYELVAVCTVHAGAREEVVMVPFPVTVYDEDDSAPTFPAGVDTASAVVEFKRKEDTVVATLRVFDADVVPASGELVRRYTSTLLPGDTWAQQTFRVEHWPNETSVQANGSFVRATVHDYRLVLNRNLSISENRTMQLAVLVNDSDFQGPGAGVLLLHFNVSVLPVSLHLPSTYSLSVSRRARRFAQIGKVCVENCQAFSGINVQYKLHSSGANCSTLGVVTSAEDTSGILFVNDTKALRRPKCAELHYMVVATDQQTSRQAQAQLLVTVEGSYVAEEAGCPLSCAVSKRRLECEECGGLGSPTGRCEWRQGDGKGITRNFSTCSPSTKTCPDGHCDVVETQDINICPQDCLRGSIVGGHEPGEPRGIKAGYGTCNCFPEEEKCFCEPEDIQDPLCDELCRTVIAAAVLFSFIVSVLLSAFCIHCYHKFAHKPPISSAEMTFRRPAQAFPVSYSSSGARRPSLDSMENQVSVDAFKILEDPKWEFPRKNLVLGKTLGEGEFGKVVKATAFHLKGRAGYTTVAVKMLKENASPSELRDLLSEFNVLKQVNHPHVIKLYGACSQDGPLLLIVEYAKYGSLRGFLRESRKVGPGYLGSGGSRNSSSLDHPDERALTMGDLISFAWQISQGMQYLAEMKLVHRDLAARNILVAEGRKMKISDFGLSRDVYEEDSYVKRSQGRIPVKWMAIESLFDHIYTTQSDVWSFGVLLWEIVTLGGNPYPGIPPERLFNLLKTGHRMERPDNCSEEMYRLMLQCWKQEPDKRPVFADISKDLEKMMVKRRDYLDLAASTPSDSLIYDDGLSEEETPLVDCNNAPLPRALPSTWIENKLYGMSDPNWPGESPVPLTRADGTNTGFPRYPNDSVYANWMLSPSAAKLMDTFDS
In short: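 Human recombinant RET was assayed with Omnia Tyr peptide 7 substrate at 30 °C, from 1 mM ATP and 1 mM DTT stocks, with DMSO ≤1% final. Mix plus inhibitor was preincubated 5 min before kinase was added to start the reaction. Fluorescence (ex 360/em 485 nm) was followed over time, and activity was taken from a linear fit of intensity versus time. Compounds were screened at 100 μM.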

[4] = Antiproliferative activity against HNDF after 72 hrs by cell counter; settings: Homo sapiens
[5] = test system: 8305C; assay: cells; settings: Homo sapiens, 72 h
[6] = Antiproliferative activity against HMVEC-d cells after 72 hrs; settings: Homo sapiens
[7] = test system: TT; assay: Antiproliferative activity against human TT cells

O=C(Nc1ccccc1)Nc1cccc(CNc2ncnc3c2cnn3CCc2ccccc2)c1
IC50 [1]: 8.42 µM | IC50 [2]: 13.4 µM

O=S(=O)(Nc1cccc(CNc2ncnc3c2cnn3CCc2ccccc2)c1)c1ccccc1
IC50 [1]: 8.08 µM | IC50 [2]: 22.6 µM

O=[N+]([O-])c1ccc(S(=O)(=O)Nc2cccc(CNc3ncnc4c3cnn4CCc3ccccc3)c2)cc1
inhibition [3]: 57%

COc1ccc(S(=O)(=O)Nc2cccc(CNc3ncnc4c3cnn4CCc3ccccc3)c2)cc1OC
inhibition [3]: 8%

O=C(Nc1ccc(Br)cc1)Nc1cccc(CNc2ncnc3c2cnn3CCc2ccccc2)c1
IC50 [1]: 9.86 µM | IC50 [2]: 18.6 µM

O=S(=O)(Cc1ccccc1)Nc1cccc(CNc2ncnc3c2cnn3CCc2ccccc2)c1
IC50 [1]: 5.97 µM | IC50 [2]: 50.7 µM | IC50 [4]: 23.6 µM

O=C(Nc1cccc(CNc2ncnc3c2cnn3CCc2ccccc2)c1)c1ccccc1
IC50 [1]: 13.8 µM | IC50 [2]: 15.3 µM

C[C@@H](Nc1ncnc2c1cnn2CCc1ccccc1)c1ccccc1
IC50 [5]: 9.2 µM | inhibition [3]: 48% | IC50 [6]: 0.0004 µM | IC50 [7]: 26.9 µM

O=C(Nc1cccc(CNc2ncnc3c2cnn3CCc2ccccc2)c1)c1ccc(F)cc1
IC50 [1]: 13.6 µM | IC50 [2]: 15.9 µM

O=C(Nc1cccc(CNc2ncnc3c2cnn3CCc2ccccc2)c1)c1ccc([N+](=O)[O-])cc1
IC50 [1]: 6.13 µM | IC50 [2]: 16.6 µM | IC50 [4]: 22 µM

O=C(Nc1ccc([N+](=O)[O-])cc1)Nc1cccc(CNc2ncnc3c2cnn3CCc2ccccc2)c1
inhibition [3]: 37%

O=C(Nc1cccc(CNc2ncnc3c2cnn3CCc2ccccc2)c1)c1ccc(Br)cc1
IC50 [1]: 13.5 µM | IC50 [2]: 9.83 µM

— ChEMBL document CHEMBL3124801, “Structure-based optimization of tyrosine kinase inhibitor CLM3. Design, synthesis, functional evaluation, and molecular modeling studies” (J Med Chem, 2014)
